One assay has as its system HeLa. Kind of assay: Inhibition of bipolar spindle formation in human HeLa cells at 1 uM. It counts as functional, cell-based. The essentials: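 HeLa cells were grown in MEM with Earle's BSS, 10% FBS, sodium bicarbonate and pyruvate at 37°C in 5% CO2. They were exposed to compound in DMSO for 4 h, with 0.1% DMSO as carrier control. Cells were fixed in −20°C methanol and immunostained for tubulin, with DNA counterstained. Bipolar spindle formation was scored in 100 mitotic cells per condition.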

Assay [1] addresses Chromosome-associated kinesin KIF4A (Homo sapiens) (UniProt O95239). Kind of assay: Inhibition of chromokinesin.
Assay [2] addresses T1, Kinesin-like protein Klp61F (Drosophila melanogaster) (UniProt P46863).
T1 sequence (whole entry): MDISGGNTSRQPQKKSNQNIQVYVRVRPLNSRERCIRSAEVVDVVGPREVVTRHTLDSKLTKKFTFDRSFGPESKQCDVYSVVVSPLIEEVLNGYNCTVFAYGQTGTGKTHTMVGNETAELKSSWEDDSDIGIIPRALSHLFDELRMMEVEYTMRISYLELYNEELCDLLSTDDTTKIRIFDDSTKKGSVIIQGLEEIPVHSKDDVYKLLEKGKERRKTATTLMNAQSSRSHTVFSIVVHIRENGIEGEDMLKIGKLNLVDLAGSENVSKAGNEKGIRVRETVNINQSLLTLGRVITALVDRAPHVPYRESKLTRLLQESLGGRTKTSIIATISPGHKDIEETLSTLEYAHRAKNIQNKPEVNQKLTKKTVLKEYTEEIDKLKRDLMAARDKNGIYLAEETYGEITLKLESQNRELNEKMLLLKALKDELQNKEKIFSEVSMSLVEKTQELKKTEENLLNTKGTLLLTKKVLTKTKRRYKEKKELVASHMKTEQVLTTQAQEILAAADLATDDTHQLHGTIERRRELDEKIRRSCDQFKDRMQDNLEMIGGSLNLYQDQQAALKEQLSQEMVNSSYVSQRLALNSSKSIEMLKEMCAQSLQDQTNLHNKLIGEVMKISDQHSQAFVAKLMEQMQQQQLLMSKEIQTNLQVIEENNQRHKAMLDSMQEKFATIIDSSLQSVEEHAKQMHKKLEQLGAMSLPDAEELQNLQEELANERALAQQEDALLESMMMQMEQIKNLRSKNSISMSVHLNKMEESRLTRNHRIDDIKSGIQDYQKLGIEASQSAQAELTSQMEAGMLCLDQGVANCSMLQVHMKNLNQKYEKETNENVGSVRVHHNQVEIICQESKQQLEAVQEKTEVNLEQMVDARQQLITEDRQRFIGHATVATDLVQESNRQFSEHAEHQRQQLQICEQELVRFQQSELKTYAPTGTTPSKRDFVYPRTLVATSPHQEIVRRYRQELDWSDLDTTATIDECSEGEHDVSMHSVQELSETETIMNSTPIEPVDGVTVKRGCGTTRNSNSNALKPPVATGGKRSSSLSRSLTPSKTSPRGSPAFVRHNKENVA
Kind of assay: Inhibition of Drosophila melanogaster Klp61F in S2 cells at 100 uM up to 7 hrs by immunofluorescence analysis. It counts as cell-based. The essentials:
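Drosophila S2 cells were exposed to compound over a three-log concentration range up to 100 μM, with treatments extending up to 7 h. Bipolar spindle formation was scored by immunofluorescence.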

Assay [3] is described as follows: Inhibition of bipolar spindle formation in Strongylocentrotus purpuratus eggs. It counts as functional, Egg. Put shortly: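 S. purpuratus eggs (gametes released with 0.5M KCl) were fertilized in artificial seawater with 2 mM 3-amino triazole and stripped of envelopes 20 min post-fertilization. They were then cultured with 0.1% DMSO or inhibitor at 100 nM–100 μM, fixed at first mitosis and stained for microtubules and DNA. 100 cells per condition were scored for bipolar spindles to derive EC50.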

A further assay relates to HL-60(TB). Kind of assay: Growth inhibition of human HL-60(TB) cells. It counts as functional.
The next assay concerns MOLT-4. Kind of assay: Growth inhibition of human MOLT4 cells. It counts as functional.
The subject of another assay is U-251. Kind of assay: Growth inhibition of human U251 cells. It counts as functional.
Another assay has as its system SK-MEL-2. Kind of assay: Growth inhibition of human SK-MEL-2 cells. It counts as functional.
The test system of another assay is SK-MEL-5. Kind of assay: Growth inhibition of human SK-MEL-5 cells. It counts as functional.
For the next assay, the system named is OVCAR-4. Kind of assay: Growth inhibition of human OVCAR4 cells. It counts as functional.

pEC50: −log10 of the molar value. Active and inactive are the calls of the source. No cut-off for these calls is given here.

Chromosome-associated kinesin KIF4A (Homo sapiens), sequence (O95239 whole entry): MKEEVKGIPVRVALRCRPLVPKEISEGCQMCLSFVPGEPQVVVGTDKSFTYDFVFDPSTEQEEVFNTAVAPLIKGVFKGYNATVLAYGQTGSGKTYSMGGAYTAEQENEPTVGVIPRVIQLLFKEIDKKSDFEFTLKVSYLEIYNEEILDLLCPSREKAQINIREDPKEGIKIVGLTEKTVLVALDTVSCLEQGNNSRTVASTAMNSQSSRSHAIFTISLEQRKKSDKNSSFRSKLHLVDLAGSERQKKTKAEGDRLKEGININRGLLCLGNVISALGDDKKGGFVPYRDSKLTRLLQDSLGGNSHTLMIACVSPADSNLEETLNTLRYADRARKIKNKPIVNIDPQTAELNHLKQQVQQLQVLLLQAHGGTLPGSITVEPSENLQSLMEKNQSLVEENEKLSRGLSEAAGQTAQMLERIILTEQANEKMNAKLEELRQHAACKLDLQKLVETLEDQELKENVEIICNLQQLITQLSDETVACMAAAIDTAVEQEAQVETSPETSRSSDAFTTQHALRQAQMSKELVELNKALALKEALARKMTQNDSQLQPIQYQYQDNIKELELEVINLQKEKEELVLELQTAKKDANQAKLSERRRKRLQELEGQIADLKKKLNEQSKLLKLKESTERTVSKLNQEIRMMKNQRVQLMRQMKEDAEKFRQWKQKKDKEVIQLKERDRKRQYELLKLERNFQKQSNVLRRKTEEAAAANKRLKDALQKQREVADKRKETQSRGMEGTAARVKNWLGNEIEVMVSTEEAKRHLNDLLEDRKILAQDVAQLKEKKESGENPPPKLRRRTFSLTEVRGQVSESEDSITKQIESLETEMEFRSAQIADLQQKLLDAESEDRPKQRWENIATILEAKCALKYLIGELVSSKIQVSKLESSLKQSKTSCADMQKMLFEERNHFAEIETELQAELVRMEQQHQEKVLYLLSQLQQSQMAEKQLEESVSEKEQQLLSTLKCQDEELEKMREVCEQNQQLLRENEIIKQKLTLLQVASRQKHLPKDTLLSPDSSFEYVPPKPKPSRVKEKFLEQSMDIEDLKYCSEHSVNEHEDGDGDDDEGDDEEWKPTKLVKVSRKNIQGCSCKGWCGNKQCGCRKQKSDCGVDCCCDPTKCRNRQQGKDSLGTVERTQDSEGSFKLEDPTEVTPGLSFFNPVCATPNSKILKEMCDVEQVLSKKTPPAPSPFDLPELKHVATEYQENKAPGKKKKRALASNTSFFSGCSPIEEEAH

As for `COc1ccc(C(SC[C@H](N)CO)(c2ccccc2)c2ccccc2)cc1`, the inhibition entry in the assay on HeLa is “Active”. Besides, the inhibition entry in assay [1] and in assay [2] was “inactive” throughout. The compound further had a pEC50 in assay [3] of 4.55. Further, the GI50 was found to be 190 nM in the assay on HL-60(TB); 280 nM with MOLT-4; 190 nM with U-251; 240 nM in the assay on SK-MEL-2; 60 nM with SK-MEL-5; 1620 nM in the assay on OVCAR-4.

As usually defined, the pEC50 is the negative decadic logarithm of the EC50, by convention in mol/L. The term GI50 denotes the concentration at which growth is held to half of that of the control.

Source of the values: ChEMBL document CHEMBL1817631, “Synthesis and characterization of tritylthioethanamine derivatives with potent KSP inhibitory activity” (Bioorg Med Chem, 2011).
